The record followed here is ChEMBL document CHEMBL3272259, “Nitroimidazoles with antibacterial activity against Neisseria gonorrhoeae” (1977).

Values after ≈ are worked out from the molar mass of the structure shown. Active and inactive are the calls of the source. The calls are words filed in the database; no cut-off is given here. Where only a bound is given, the exact number is not on record here.

One experiment relates to Tritrichomonas foetus. Kind of experiment: Antibacterial activity against Tritrichomonas foetus 1002-96-27 after 48 hrs by ten-fold serial dilution method. The class given is functional. The conditions noted are these: 1002-96-27, 48 h. The method, boiled down: (§1)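 Trichomonads were cultured in Diamond medium with 5% serum and incubated 48 h at 37 °C. Cultures were examined microscopically for motile cells, and the MIC (µg/mL) is the lowest concentration giving no motile organisms.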
For orientation: MIC means the lowest concentration found to suppress growth. Read a high MIC as a need for much substance. Molecule `COC(=O)CCCCCCCCCCS(=O)(=O)c1ncc([N+](=O)[O-])n1C` came in with an MIC greater than 100 µg/mL.

`Cn1c([N+](=O)[O-])cnc1SCCCCOc1ccc(C(=O)O)cc1` registered an MIC of 1 µg/mL (≈ 2.85 µM).

`Cn1c([N+](=O)[O-])cnc1SCCC(=O)O` gave an MIC of 10 µg/mL (≈ 43.2 µM).

As to `Cn1c([N+](=O)[O-])cnc1SCCCCCCCOc1ccccc1[N+](=O)[O-]`, the MIC stood at 100 µg/mL (≈ 254 µM).

With `COC(=O)CCCCCCCCCC[S+]([O-])c1ncc([N+](=O)[O-])n1C` (stereo not drawn), it took 100 µg/mL (≈ 268 µM) to inhibit growth (MIC).

Turning to `Cn1c([N+](=O)[O-])cnc1[S+]([O-])CCOc1ccc(C#N)cc1` (stereo not drawn), 100 µg/mL (≈ 312 µM) was the least that counted as inhibitory (MIC).

In turn, `Cn1c([N+](=O)[O-])cnc1[S+]([O-])CCCCCCCOc1ccccc1[N+](=O)[O-]` (stereo not drawn) displayed an MIC of 100 µg/mL (≈ 244 µM).

In turn, `Cn1c([N+](=O)[O-])cnc1[S+]([O-])CCCCCCCCCCC(=O)O` (stereo not drawn) registered an MIC of 100 µg/mL (≈ 278 µM).

Consider `CCOC(=O)c1ccc(OCCCCCCCCCCSc2ncc([N+](=O)[O-])n2C)c([N+](=O)[O-])c1`, for which the MIC came out at 10 µg/mL (≈ 19.7 µM).

For another experiment, the system named is Bacteroides fragilis. Kind of experiment: Antibacterial activity against Bacteroides fragilis ATCC 23745 after 24 hrs by ten-fold serial dilution method. It counts as functional. The conditions noted are these: ATCC 23745, 24 h. The procedure, abridged:
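Grown in Fluid Thioglycollate Broth and incubated 24 h at 37 °C. Growth was read by eye, and the MIC (µg/mL) is the lowest concentration that prevented visible growth.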
For `COC(=O)CCCCCCCCCCS(=O)(=O)c1ncc([N+](=O)[O-])n1C`, the MIC is greater than 100 µg/mL.

`Cn1c([N+](=O)[O-])cnc1SCCCCOc1ccc(C(=O)O)cc1` returned a minimal inhibitory concentration (MIC) of 10 µg/mL (≈ 28.5 µM).

Take `Cn1c([N+](=O)[O-])cnc1SCCC(=O)O`: the minimum inhibitory concentration (MIC) was determined as 10 µg/mL (≈ 43.2 µM).

`Cn1c([N+](=O)[O-])cnc1SCCCCCCCOc1ccccc1[N+](=O)[O-]` displayed an MIC greater than 100 µg/mL.

Turning to `COC(=O)CCCCCCCCCC[S+]([O-])c1ncc([N+](=O)[O-])n1C` (stereo not drawn), the MIC is greater than 100 µg/mL.

In turn, `Cn1c([N+](=O)[O-])cnc1[S+]([O-])CCOc1ccc(C#N)cc1` (stereo not drawn) registered an MIC of 100 µg/mL (≈ 312 µM).

`Cn1c([N+](=O)[O-])cnc1[S+]([O-])CCCCCCCOc1ccccc1[N+](=O)[O-]` (stereo not drawn) came in with an MIC of 100 µg/mL (≈ 244 µM).

`Cn1c([N+](=O)[O-])cnc1[S+]([O-])CCCCCCCCCCC(=O)O` (stereo not drawn) gave an MIC greater than 100 µg/mL.

The molecule `CCOC(=O)c1ccc(OCCCCCCCCCCSc2ncc([N+](=O)[O-])n2C)c([N+](=O)[O-])c1` gave an MIC of 10 µg/mL (≈ 19.7 µM).

A further experiment deals with Pentatrichomonas hominis. Kind of experiment: Antibacterial activity against Pentatrichomonas hominis ATCC 30000 after 48 hrs by ten-fold serial dilution method. The class given is functional. The conditions noted are these: ATCC 30000, 48 h. The method, boiled down: as §1
As to `COC(=O)CCCCCCCCCCS(=O)(=O)c1ncc([N+](=O)[O-])n1C`, the MIC is greater than 100 µg/mL.

`Cn1c([N+](=O)[O-])cnc1SCCCCOc1ccc(C(=O)O)cc1` came in with an MIC of 1 µg/mL (≈ 2.85 µM).

For the molecule `Cn1c([N+](=O)[O-])cnc1SCCC(=O)O`, it took 10 µg/mL (≈ 43.2 µM) to inhibit growth (MIC).

`Cn1c([N+](=O)[O-])cnc1SCCCCCCCOc1ccccc1[N+](=O)[O-]` had a minimum inhibitory concentration (MIC) of 100 µg/mL (≈ 254 µM).

In turn, `COC(=O)CCCCCCCCCC[S+]([O-])c1ncc([N+](=O)[O-])n1C` (stereo not drawn) registered an MIC of 100 µg/mL (≈ 268 µM).

With `Cn1c([N+](=O)[O-])cnc1[S+]([O-])CCOc1ccc(C#N)cc1` (stereo not drawn), the MIC is 100 µg/mL (≈ 312 µM).

Consider `Cn1c([N+](=O)[O-])cnc1[S+]([O-])CCCCCCCOc1ccccc1[N+](=O)[O-]` (stereo not drawn), for which the MIC came to 100 µg/mL (≈ 244 µM).

`Cn1c([N+](=O)[O-])cnc1[S+]([O-])CCCCCCCCCCC(=O)O` (stereo not drawn) displayed an MIC of 100 µg/mL (≈ 278 µM).

The molecule `CCOC(=O)c1ccc(OCCCCCCCCCCSc2ncc([N+](=O)[O-])n2C)c([N+](=O)[O-])c1` had a minimal inhibitory concentration (MIC) of 10 µg/mL (≈ 19.7 µM).

The subject of the next experiment is Candida albicans. In words: Antifungal activity against Candida albicans. It counts as functional, organism-based.
Details: not given
As to `COC(=O)CCCCCCCCCCS(=O)(=O)c1ncc([N+](=O)[O-])n1C`, the outcome was inactive.

Take `Cn1c([N+](=O)[O-])cnc1SCCCCOc1ccc(C(=O)O)cc1`: the result was inactive.

Consider `Cn1c([N+](=O)[O-])cnc1SCCC(=O)O`, for which the result was inactive.

Regarding `Cn1c([N+](=O)[O-])cnc1SCCCCCCCOc1ccccc1[N+](=O)[O-]`, the result was inactive.

Turning to `COC(=O)CCCCCCCCCC[S+]([O-])c1ncc([N+](=O)[O-])n1C` (stereo not drawn), the result was inactive.

On to `Cn1c([N+](=O)[O-])cnc1[S+]([O-])CCOc1ccc(C#N)cc1` (stereo not drawn), for which the outcome was inactive.

Turning to `Cn1c([N+](=O)[O-])cnc1[S+]([O-])CCCCCCCOc1ccccc1[N+](=O)[O-]` (stereo not drawn), the result was inactive.

Consider `Cn1c([N+](=O)[O-])cnc1[S+]([O-])CCCCCCCCCCC(=O)O` (stereo not drawn), for which the result was inactive.

Consider `CCOC(=O)c1ccc(OCCCCCCCCCCSc2ncc([N+](=O)[O-])n2C)c([N+](=O)[O-])c1`, for which the outcome was inactive.

A further experiment has as its system Clostridium perfringens. Kind of experiment: Antibacterial activity against Clostridium perfringens ATCC 13124 after 24 hrs by ten-fold serial dilution method. It counts as functional. The conditions noted are these: ATCC 13124, 24 h. The procedure, abridged: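 Grown in Fluid Thioglycollate Broth and incubated 24 h at 37 °C. Growth was checked by eye after incubation. MIC was taken as the lowest concentration, in μg/mL, that prevented visible growth.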
On to `COC(=O)CCCCCCCCCCS(=O)(=O)c1ncc([N+](=O)[O-])n1C`, for which the MIC is greater than 100 µg/mL.

`Cn1c([N+](=O)[O-])cnc1SCCCCOc1ccc(C(=O)O)cc1` had an MIC of 10 µg/mL (≈ 28.5 µM).

`Cn1c([N+](=O)[O-])cnc1SCCC(=O)O`: the MIC turned out to be 10 µg/mL (≈ 43.2 µM).

Take `Cn1c([N+](=O)[O-])cnc1SCCCCCCCOc1ccccc1[N+](=O)[O-]`: the MIC was greater than 100 µg/mL.

Molecule `COC(=O)CCCCCCCCCC[S+]([O-])c1ncc([N+](=O)[O-])n1C` (stereo not drawn) had an MIC greater than 100 µg/mL.

On to `Cn1c([N+](=O)[O-])cnc1[S+]([O-])CCOc1ccc(C#N)cc1` (stereo not drawn), for which the minimal inhibitory concentration (MIC) was greater than 100 µg/mL.

On to `Cn1c([N+](=O)[O-])cnc1[S+]([O-])CCCCCCCOc1ccccc1[N+](=O)[O-]` (stereo not drawn), for which the MIC was greater than 100 µg/mL.

The molecule `Cn1c([N+](=O)[O-])cnc1[S+]([O-])CCCCCCCCCCC(=O)O` (stereo not drawn) returned an MIC greater than 100 µg/mL.

For the molecule `CCOC(=O)c1ccc(OCCCCCCCCCCSc2ncc([N+](=O)[O-])n2C)c([N+](=O)[O-])c1`, the MIC is greater than 100 µg/mL.

A further experiment concerns Neisseria gonorrhoeae. In words: Antibacterial activity against Neisseria gonorrhoeae ATCC 19424 after 48 hrs by ten-fold serial dilution method. It counts as functional. The conditions noted are these: ATCC 19424, 48 h. The method, boiled down:
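Tested on chocolate agar made from GC agar base with hemoglobin and Supplement C, incubated 48 h at 37 °C. Plates were checked visually, and the MIC (µg/mL) is the lowest concentration with no visible growth.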
In turn, `COC(=O)CCCCCCCCCCS(=O)(=O)c1ncc([N+](=O)[O-])n1C` registered an MIC greater than 100 µg/mL.

`Cn1c([N+](=O)[O-])cnc1SCCCCOc1ccc(C(=O)O)cc1` returned an MIC of 100 µg/mL (≈ 285 µM).

`Cn1c([N+](=O)[O-])cnc1SCCC(=O)O` came in with a minimum inhibitory concentration (MIC) of 10 µg/mL (≈ 43.2 µM).

`Cn1c([N+](=O)[O-])cnc1SCCCCCCCOc1ccccc1[N+](=O)[O-]` came in with an MIC greater than 100 µg/mL.

The molecule `COC(=O)CCCCCCCCCC[S+]([O-])c1ncc([N+](=O)[O-])n1C` (stereo not drawn) returned an MIC of 100 µg/mL (≈ 268 µM).

`Cn1c([N+](=O)[O-])cnc1[S+]([O-])CCOc1ccc(C#N)cc1` (stereo not drawn) had an MIC of 100 µg/mL (≈ 312 µM).

In the case of `Cn1c([N+](=O)[O-])cnc1[S+]([O-])CCCCCCCOc1ccccc1[N+](=O)[O-]` (stereo not drawn), the minimal inhibitory concentration (MIC) is greater than 100 µg/mL.

In turn, `Cn1c([N+](=O)[O-])cnc1[S+]([O-])CCCCCCCCCCC(=O)O` (stereo not drawn) yielded an MIC of 100 µg/mL (≈ 278 µM).

`CCOC(=O)c1ccc(OCCCCCCCCCCSc2ncc([N+](=O)[O-])n2C)c([N+](=O)[O-])c1` yielded an MIC greater than 100 µg/mL.

Another experiment deals with Trichomonas vaginalis. In words: Antibacterial activity against Trichomonas vaginalis ATCC 30001 after 48 hrs by ten-fold serial dilution method. The class given is functional. Particulars: ATCC 30001, 48 h. The procedure, abridged: as §1
In turn, `COC(=O)CCCCCCCCCCS(=O)(=O)c1ncc([N+](=O)[O-])n1C` gave a minimal inhibitory concentration (MIC) greater than 100 µg/mL.

The molecule `Cn1c([N+](=O)[O-])cnc1SCCCCOc1ccc(C(=O)O)cc1` had an MIC of 1 µg/mL (≈ 2.85 µM).

Take `Cn1c([N+](=O)[O-])cnc1SCCC(=O)O`: the MIC came out at 10 µg/mL (≈ 43.2 µM).

The molecule `Cn1c([N+](=O)[O-])cnc1SCCCCCCCOc1ccccc1[N+](=O)[O-]` yielded an MIC of 100 µg/mL (≈ 254 µM).

`COC(=O)CCCCCCCCCC[S+]([O-])c1ncc([N+](=O)[O-])n1C` (stereo not drawn): it took 100 µg/mL (≈ 268 µM) to inhibit growth (MIC).

With `Cn1c([N+](=O)[O-])cnc1[S+]([O-])CCOc1ccc(C#N)cc1` (stereo not drawn), the minimal inhibitory concentration (MIC) was determined as 10 µg/mL (≈ 31.2 µM).

In turn, `Cn1c([N+](=O)[O-])cnc1[S+]([O-])CCCCCCCOc1ccccc1[N+](=O)[O-]` (stereo not drawn) had an MIC of 100 µg/mL (≈ 244 µM).

For `Cn1c([N+](=O)[O-])cnc1[S+]([O-])CCCCCCCCCCC(=O)O` (stereo not drawn), the MIC was determined as 10 µg/mL (≈ 27.8 µM).

Take `CCOC(=O)c1ccc(OCCCCCCCCCCSc2ncc([N+](=O)[O-])n2C)c([N+](=O)[O-])c1`: the MIC came to 10 µg/mL (≈ 19.7 µM).
